# Screens as filed in PubChem BioAssay.
# Rows were chosen to be rich in hits. Some 1.7% of all compounds tested hit in one or more screens of this group.
# CHO-K1 Ca antag – nonselective inhibitor or artifact in parental CHO-K1 cells. AID 602250. 0.6% of 360,000 active. ATP-induced calcium, Fluo-8 fluorescence. inhibition, % at 3 µM;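 active means inhibition above a per-plate cutoff, the plate's mean sample inhibition plus 3 SD, cut at about 24% in these data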
# CHO-K1 Ca PAM – nonselective calcium activators in parental CHO-K1 cells, primary screen, counter-screen for M1 PAM project, cell-based, Fluo-8 calcium fluorescence, full deck, 1536-well. ATP EC20; 0% at ATP EC20, 100% at ATP max. activation, % at 3 µM. 0.02% of 360,000 active. AID 602247, 2012;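 active means activation above the run cutoff, the mean activation of all test compounds plus 3 SD, cut at about 40% in these data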;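 further: peak over basal fluorescence ratio in a 140 s read after ATP addition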
# CHRM5 agonist – human M5 muscarinic receptor agonists, primary screen, CHO-K1 cells, Fluo-8 calcium fluorescence; Muscarinic acetylcholine receptor M5 (Homo sapiens), P08912; CHO-K1 hM5 cells; 0% DMSO wells, 100% maximal acetylcholine response; activation, % at 3 µM; 0.19% of 360,000 active; AID 624037, 2012;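 active means activation above the run's mean over test compounds plus 3 SD, cut at about 23% in these data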;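 further: signal is peak over basal fluorescence ratio across the kinetic read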
# Target sequence (P08912 whole entry, looked up): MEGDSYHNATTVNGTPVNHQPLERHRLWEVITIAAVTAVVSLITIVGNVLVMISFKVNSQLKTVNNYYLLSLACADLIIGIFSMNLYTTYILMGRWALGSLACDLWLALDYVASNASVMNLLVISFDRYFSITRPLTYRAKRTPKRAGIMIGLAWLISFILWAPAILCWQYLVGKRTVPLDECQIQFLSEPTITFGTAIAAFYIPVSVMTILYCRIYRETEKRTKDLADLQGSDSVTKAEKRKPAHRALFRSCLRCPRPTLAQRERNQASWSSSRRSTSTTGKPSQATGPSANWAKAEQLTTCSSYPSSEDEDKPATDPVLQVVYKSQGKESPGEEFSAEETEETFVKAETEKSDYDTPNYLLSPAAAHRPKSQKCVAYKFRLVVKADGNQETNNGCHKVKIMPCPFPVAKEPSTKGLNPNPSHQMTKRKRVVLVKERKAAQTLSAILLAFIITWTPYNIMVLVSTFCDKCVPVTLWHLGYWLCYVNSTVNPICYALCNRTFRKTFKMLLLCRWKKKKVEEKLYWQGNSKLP
# M5 antag – human M5 muscarinic receptor antagonists, primary screen, CHO cells, Fluo-8 calcium fluorescence; inhibition, % at 3 µM; AID 624040, 2012; Muscarinic acetylcholine receptor M5 (Homo sapiens), P08912; 0.59% of 360,000 active; CHO-hM5 cells, ACh EC80;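 active means inhibition above a per-plate cutoff, the mean of that plate's test compounds plus 3 SD, cut at about 27% in these data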
# CHRM5 PAM – human M5 muscarinic receptor positive allosteric modulators, primary screen, CHO-K1 cells, Fluo-8 calcium fluorescence; Muscarinic acetylcholine receptor M5 (Homo sapiens), P08912; CHO-K1 hM5, ACh EC20 PAM; 0% = ACh EC20, 100% = ACh EC100; activation, % at 3 µM; 0.3% of 360,000 active; AID 624038, 2012;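 active means activation above the run cutoff, the mean activation of all test compounds plus 3 SD, cut at about 18% in these data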
#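 Assay system – human M5 receptor in CHO-K1 cells · Read-out – % activation, ACh-normalized · Technique – Fluo-8 calcium fluorescence · Dosing – single-point, 3 µM nominal · Incubation – Fluo-8 loading 80 min at 37 °C plus 30 min room temperature · Repeats – singlicate, one well per test compound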
# CHO-K1 Ca ag – counter-screen for M1 agonists: effect in parental CHO-K1 cells | Fluo-8 calcium fluorescence; scaled to maximal ATP response, vehicle zero | activation, % at 3 µM | 0.48% of 360,000 active; in the data active means activation above about 15%;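 further: untransfected CHO-K1 host cells lacking M1 receptor as counterscreen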
# Hits are given with their value; 0 = inactive; ! = not active in a repeat.
SMILES,CHO-K1 Ca antag,CHO-K1 Ca PAM,CHRM5 agonist,M5 antag,CHRM5 PAM,CHO-K1 Ca ag
Cc1cc(N2CCOCC2)ccc1/C=C\[N+](=O)[O-],0,0,0,30.8,0,0
CCc1ccc(NC(=O)CSc2nc(=O)n3cc(C)ccc3n2)cc1,43,0,0,0,0,0
COc1ccccc1N1CCN(C2CCCN(C(=O)c3oc(C)cc3C)C2)CC1 (stereo unspecified),0,0,0,57,0,0
OC(CCCN1CCCCC1)(c1ccccc1)c1ccc(C(F)(F)F)cc1 (stereo unspecified),0,0,0,0,0,0
CCOC(=O)C1CCCN(C/C=C/c2ccccc2)C1 (stereo unspecified),0,0,0,0,0,0
CCOc1ccc(S(=O)(=O)n2c(C)nc3ccccc32)cc1,0,0,0,0,0,0
O=S(=O)(c1ccc(Cl)cc1)N1CCC(O)(CN2CCN(Cc3ccccc3)CC2)CC1,0,0,0,0,0,0
CC(=O)Nc1ccc(NC(=O)C2CCCN(C(=O)c3ccc(Cl)cc3)C2)cc1 (stereo unspecified),0,0,0,0,0,0
CCCCC(=O)Nc1ccc2c(c1)nc(CCN1CCN(C)CC1)n2C,0,0,0,0,0,0
O=C(CN1CCN(c2ccc(O)cc2)CC1)NC(=O)NCc1ccco1,0,0,0,0,19,0
CCN(C(=O)/C=C/c1ccc2c(c1)OCO2)c1ccccc1,0,0,0,0,20,0
CNC(=O)Nc1ccc(S(N)(=O)=O)cc1,0,0,0,0,0,0
COc1ccc(C(=O)Nc2c3c(nn2-c2ccc(Cl)cc2)CS(=O)(=O)C3)cc1,0,0,0,0,25,0
O=C(c1ccco1)N1CCN(Cc2nc3ccc([N+](=O)[O-])cc3c(=O)n2-c2ccccc2F)CC1,28,0,0,0,0,0
COc1ccccc1N1CCN(CC(=O)NCC2CCCO2)CC1 (stereo unspecified),27.4,0,0,0,0,0
Cc1noc(C)c1C(=O)OCC(=O)Nc1ccc(N2CCOCC2)cc1,0,0,0,0,0,0
Nc1cc(=O)[nH]c(SCc2ccc(Cl)cc2Cl)n1,0,0,0,30.2,0,15.1
COC(=O)c1ccccc1NC(=O)C(C)NS(=O)(=O)c1ccc(OC)cc1 (stereo unspecified),0,0,0,0,0,0
Cc1c(C(=O)OCC(=O)NCCN2C(=O)CSC2=O)cccc1[N+](=O)[O-],30,0,0,0,0,0
CCc1nnc(NC(=O)CCN(c2cc(C)cc(C)c2)S(=O)(=O)c2ccc(Cl)cc2)s1,0,0,0,0,19.2,0
N#CCCN1CCN(CCC#N)C1=S,0,0,30.3,0,0,0
COCC(C)NC(=O)C1CC(=O)N(c2ccc(C)cc2)C1 (stereo unspecified),0,0,0,0,0,0
COc1cccc(/C=C/c2nc(S(=O)(=O)c3ccccc3)c(N3CCC(C(N)=O)CC3)o2)c1,0,0,0,0,0,0
CN(c1cccc(NC(=O)Nc2cccc(Cl)c2)c1)S(C)(=O)=O,0,0,0,0,0,18.2
C=CCN1C(=O)C(C)(C)N(C(=O)c2cccc([N+](=O)[O-])c2)c2ccccc21,0,0,0,0,0,0
SMILES,CHO-K1 Ca antag,CHO-K1 Ca PAM,CHRM5 agonist,M5 antag,CHRM5 PAM,CHO-K1 Ca ag
O=C(Nc1ncccc1O)c1ccc(Cl)c(S(=O)(=O)N2CCCCCC2)c1,0,0,0,0,0,0
COc1ccc(S(=O)(=O)N2CCOCC2)cc1NC(=O)c1sccc1C,0,0,0,0,0,0
CC1(C)Cc2cccc(OCC(=O)Nc3cc(C(F)(F)F)ccc3N3CCOCC3)c2O1,30,0,0,0,0,0
COC(=O)C1(CCSC)NC(c2ccc(O)cc2)C2C(=O)N(c3ccc4c(c3)OCCO4)C(=O)C21 (stereo unspecified),0,0,0,0,0,0
O=C1NC[C@H](CCCCN2C[C@@H](Cc3ccccc3)N(CC3CCCCC3)C(=O)C2=O)N(CCC2CCCCC2)C1=O,0,0,0,0,0,26
CCC(C(=O)NCc1cccs1)n1nc(C)n2c(cc3occc32)c1=O (stereo unspecified),0,0,0,0,26.1,0
c1ccc(CNc2nc(NCCOc3ccccc3)c3sccc3n2)cc1,27.7,0,0,35.4,0,35.3
CN(C)C(=O)CSc1nnc(-c2cc(-c3cccs3)nc3ccccc23)o1,26.7,0,0,0,0,0
CCS(=O)(=O)c1ccc2oc(Nc3ccc(C(C)C)cc3)nc2c1,0,0,0,0,0,0
